The values below come from ChEMBL document CHEMBL2380309, “Design, synthesis, and biological evaluation of new 2'-deoxy-2'-fluoro-4'-triazole cytidine nucleosides as potent antiviral agents” (Eur J Med Chem, 2013).

Data set [1] in a line: Cytotoxicity against human MT2 cells by MTT assay. It counts as cell-based. Background: Tetrazolium dyes change colour on reduction, which living cells bring about.
Data set [2] concerns Human immunodeficiency virus 1. The experiment in a line: Antiviral activity against HIV1 expressing VSV glycoprotein plasmid infected in human 293T cells treated 15 mins before viral infection measured after 48 hrs by luciferase reporter gene assay. The data set is classed as functional, organism-based. The conditions noted are these: Human immunodeficiency virus 1, HEK-293T. An outline of the steps:
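293T cells plated 6×10⁴/well one hour before infection. Compound preincubated 15 min, then VSVG-pseudotyped env-deficient HIV-1 (pNL4-3.luc.R-E-, from Ca₃(PO₄)₂ co-transfection of 293T) added. Solvent-only control. After 48 h, cells lysed and luciferase activity read by luminometer. EC50 is the mean of at least two independent determinations.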
(A reporter such as luciferase makes a cellular process visible.)

In data set [3] the test system is Hepatitis B virus. Nature of the data set: Antiviral activity against HBV infected in human HepG2.2.15 assessed as reduction of viral e-antigen production […] by ELISA. The data set is classed as functional, organism-based. To be noted: HepG2 2.2.15.
Data set [4] concerns Hepatitis B virus. The experiment in a line: Antiviral activity against HBV infected in human HepG2.2.15 assessed as reduction of viral s-antigen production […] by ELISA. To be noted: HepG2 2.2.15. It counts as functional, organism-based. (In an ELISA, binding on a coated surface is turned into a signal by an enzyme label.)
Data set [5] can be described thus: Selectivity index, ratio of CC50 for human HepG2.2.15 cells to EC50 for HBV infected in human HepG2.2.15 assessed as reduction of viral s-antigen production.
Data set [6] in a line: Cytotoxicity against human HepG2.2.15 cells after 3 days by MTT assay. It counts as cell-based, HepG2 2.2.15. An outline of the steps:
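HepG2.2.15 cells, kept in RPMI 1640 with 10% FBS and G418 at 37°C under 5% CO2, were seeded at 1×10⁵ cells/well and cultured 24 h. They were then exposed to four compound concentrations (5 wells each) for 3 days, with drug-free cells as control. MTT (5 mg/mL) was added for 4 h at 37°C, formazan dissolved in DMSO, and A490 read. Survival was expressed as % of control, and CC50 was taken by Reed-Muench from at least two independent determinations.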

Data set [7] is described as follows: Selectivity index, ratio of CC50 for human MT2 cells to EC50 for HIV1. It counts as toxicity, cell-based. The conditions noted are these: read-out: Ratio CC50/EC50.
The nature of data set [8]: Selectivity index, ratio of CC50 for human HepG2.2.15 cells to EC50 for HBV infected in human HepG2.2.15 assessed as reduction of viral e-antigen production.

For orientation: CC50 means the concentration that lowers cell viability or growth by half. A lower CC50 goes with greater toxicity to the cells. Broadly, the EC50 is the concentration that produces a half-maximal response. On to `CCc1ccc(-c2cn([C@]3(CO)O[C@@H](n4ccc(N)nc4=O)[C@@H](F)[C@@H]3O)nn2)cc1`, for which the 50% cytotoxic concentration (CC50) in data set [1] was not below 25000 nM. In data set [2], this compound gave a half-maximal effective concentration (EC50) of 600 nM.
For `Nc1ccn([C@@H]2O[C@@](CO)(n3cc(C4(O)CCCC4)nn3)[C@@H](O)[C@@H]2F)c(=O)n1` the same measures were not below 25000 nM and 1300 nM.
In the case of `Cc1ccc(-c2cn([C@]3(CO)O[C@@H](n4ccc(N)nc4=O)[C@@H](F)[C@@H]3O)nn2)cc1`, the half-maximal effective concentration (EC50) with Hepatitis B virus [3] was more than 1000 nM; in the data set with Hepatitis B virus [4], 10 nM; in data set [2] it was 3700 nM. In data set [1], this compound showed a 50% cytotoxic concentration (CC50) not below 25000 nM. In data set [5], the “Ratio CC50/EC50” value was determined as 49800. The compound also came in with a CC50 at 72 h in data set [6] of 498000 nM.
For the compound `Nc1ccn([C@@H]2O[C@@](CO)(n3ccnn3)[C@@H](O)[C@@H]2F)c(=O)n1`, the selectivity ratio in data set [7] was more than 278. The same compound displayed a CC50 in data set [1] not below 25000 nM. The same compound returned a half-maximal effective concentration (EC50) in data set [2] of 90 nM.
With `Nc1ccn([C@@H]2O[C@@](CO)(n3cc(CC4CCCCC4)nn3)[C@@H](O)[C@@H]2F)c(=O)n1`, in data set [1], the cytotoxic concentration (CC50) is not below 25000 nM. The same compound had an EC50 in data set [2] of 4800 nM.
For `CC(C)(C)c1cn([C@]2(CO)O[C@@H](n3ccc(N)nc3=O)[C@@H](F)[C@@H]2O)nn1`, the selectivity ratio in data set [7] is more than 278. Further, in data set [1], the cytotoxic concentration (CC50) is not below 25000 nM. Further, the EC50 in data set [2] is 80 nM.
For the compound `[N-]=[N+]=N[C@]1(CO)O[C@@H](n2ccc(N)nc2=O)[C@@H](F)[C@@H]1O` [RO-0622], the CC50 in data set [1] was more than 10000 nM. Moreover, a half-maximal effect in data set [2] (EC50) was put at 0.3 nM.
Consider `Cc1cn([C@H]2C[C@H](N=[N+]=[N-])[C@@H](CO)O2)c(=O)[nH]c1=O` [ZIDOVUDINE], for which, in data set [1], the CC50 is not below 25000 nM. For the same compound, in data set [2], it took 84 nM to reach a half-maximal effect (EC50).
For `CCCCc1cn([C@]2(CO)O[C@@H](n3ccc(N)nc3=O)[C@@H](F)[C@@H]2O)nn1` the same measures were not below 25000 nM and 300 nM.
On to `Nc1ccn([C@@H]2O[C@@](CO)(n3cc(C4CC4)nn3)[C@@H](O)[C@@H]2F)c(=O)n1`, for which the 50% effective concentration (EC50) with Hepatitis B virus [3] came out at 1000 nM; in the data set with Hepatitis B virus [4], 120 nM; in data set [2] it was 600 nM. Also, the half-maximal cytotoxic concentration (CC50) in data set [1] was not below 25000 nM. The CC50 at 72 h in data set [6] is 834000 nM.
Consider `Nc1ccn([C@@H]2O[C@@](CO)(n3cc(-c4ccccc4)nn3)[C@@H](O)[C@@H]2F)c(=O)n1`, for which the “Ratio CC50/EC50” value in data set [8] is listed as 2264. The EC50 in the data set with Hepatitis B virus [3] is 250 nM; in the data set on Hepatitis B virus [4], 100 nM; in data set [2] it was 83 nM. For the same compound, in data set [7], the selectivity ratio is more than 278. Besides, the CC50 in data set [1] was not below 25000 nM. The compound further yielded a CC50 at 72 h in data set [6] of 566000 nM.
